Data reported in ChEMBL document CHEMBL4130579, “Sulfur-Containing Aristoloxazines and Other Constituents of the Roots of Aristolochia orbicularis” (2017).
Values after ≈ are worked out from the molar mass of the structure shown. Active and inactive are the calls of the source. No cut-off for these calls is given here.

Tests used:
Escherichia coli = test: Antibacterial activity against Escherichia coli ATCC 25922 at 128 ug/ml after 24 hrs by broth microdilution method; format: functional, organism-based
Procedure, shortened: (§1)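 Strains kept on Mueller-Hinton agar at 4 °C, grown in MH broth at 37 °C for 18 h before testing. NCCLS standard broth microdilution, serial dilution over 0.125−128 μg/mL. Inoculum set to 10^5 CFU/mL by 0.5 McFarland standard. Plates incubated at 37 °C for 24 h, then p-iodonitrotetrazolium violet (0.5 mg/mL) added. Red colour marks viable cells; growth at the top concentration scored.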

Candida albicans = test: Antifungal activity against Candida albicans ATCC 10231 after 24 hrs by agar dilution method; format: functional
Procedure, shortened: (§2)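 Agar dilution on Sabouraud glucose agar with 2-fold dilutions from 128 to 0.5 μg/mL and final DMSO below 2% (v/v). Inocula were spotted with a 0.005 mL loop: C. albicans at 10^5 cells/mL and filamentous fungi at 10^6 spores/mL. Plates were incubated at 29 °C in duplicate, for 24 h (C. albicans, A. niger) or 72 h (dermatophytes).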

[1] = tested on: Trichophyton mentagrophytes; test: Antifungal activity against Trichophyton mentagrophytes ATCC 28185 after 72 hrs by agar dilution method; format: functional; conditions: ATCC 28185, 72 h; procedure, shortened: as §2
Proteus mirabilis = test: Antibacterial activity against Proteus mirabilis ATCC 43071 at 128 ug/ml after 24 hrs by broth microdilution method; format: functional, organism-based; procedure, shortened: as §1
Trichophyton rubrum = test: Antifungal activity against Trichophyton rubrum ATCC 28188 after 72 hrs by agar dilution method; format: functional; conditions: ATCC 28188, 72 h; procedure, shortened: as §2
Aspergillus niger = test: Antifungal activity against Aspergillus niger ATCC 10335 after 24 hrs by agar dilution method; format: functional; conditions: ATCC 10335, 24 h; procedure, shortened: as §2
Staphylococcus aureus [2] = test: Antibacterial activity against methicillin-sensitive Staphylococcus aureus ATCC 6358 after 24 hrs by broth microdilution method; format: functional; conditions: ATCC 6358, 24 h
Procedure, shortened: (§3)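 Strains were kept on Mueller-Hinton agar at 4 °C and grown in MH broth at 37 °C for 18 h. Broth microdilution followed NCCLS, with serial dilutions over 0.125–128 μg/mL and an inoculum of 10^5 CFU/mL set by the 0.5 McFarland standard. Plates were incubated at 37 °C for 24 h, then p-iodonitrotetrazolium violet (0.5 mg/mL) was added. MIC was the lowest concentration without red colour.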

Staphylococcus aureus [3] = test: Antibacterial activity against beta-lactamase producing methicillin-resistant Staphylococcus aureus ATCC 11632 after 24 hrs by broth microdilution method; format: functional; conditions: ATCC 11632, 24 h; procedure, shortened: as §3
Staphylococcus aureus [4] = test: Antibacterial activity against methicillin-resistant Staphylococcus aureus ATCC 43300 after 24 hrs by broth microdilution method; format: functional; conditions: ATCC 43300, 24 h; procedure, shortened: as §3
Staphylococcus aureus [5] = test: Antibacterial activity against methicillin-resistant Staphylococcus aureus ATCC 33591 after 24 hrs by broth microdilution method; format: functional; conditions: ATCC 33591, 24 h; procedure, shortened: as §3
Salmonella typhi = test: Antibacterial activity against Salmonella typhi ATCC 06539 at 128 ug/ml after 24 hrs by broth microdilution method; format: functional, organism-based; conditions: Salmonella enterica subsp. enterica serovar Typhi; procedure, shortened: as §1

| Compound | Activity (Escherichia coli) | MIC (Candida albicans; ATCC 10231, 24 h) | MIC [1] | Activity (Proteus mirabilis) | MIC (Trichophyton rubrum) | MIC (Aspergillus niger) | MIC (Staphylococcus aureus [2]) | MIC (Staphylococcus aureus [3]) | MIC (Staphylococcus aureus [4]) | MIC (Staphylococcus aureus [5]) | Activity (Salmonella typhi) | MIC (Candida albicans) |
| --- | --- | --- | --- | --- | --- | --- | --- | --- | --- | --- | --- | --- |
| COc1cc2c(=O)onc3c2c(c1OC)-c1cccc(OC)c1[C@@H]3SCC(N)=O | inactive | 25 µg/mL (≈ 60.3 µM) | 1 µg/mL (≈ 2.41 µM) | inactive | 1 µg/mL (≈ 2.41 µM) | 25 µg/mL (≈ 60.3 µM) | 0.5 µg/mL (≈ 1.21 µM) | 0.25 µg/mL (≈ 0.603 µM) | 0.25 µg/mL (≈ 0.603 µM) | 0.25 µg/mL (≈ 0.603 µM) | inactive |  |
| CC1(C)S[C@@H]2[C@H](NC(=O)[C@H](N)c3ccccc3)C(=O)N2[C@H]1C(=O)O [AMPICILLIN] |  |  |  |  |  |  | 2 µg/mL (≈ 5.72 µM) | 64 µg/mL (≈ 183 µM) | 128 µg/mL (≈ 366 µM) | 128 µg/mL (≈ 366 µM) |  |  |
| O=C(N[C@H](CO)[C@H](O)c1ccc([N+](=O)[O-])cc1)C(Cl)Cl [CHLORAMPHENICOL] |  |  |  |  |  |  | 1 µg/mL (≈ 3.09 µM) | 2 µg/mL (≈ 6.19 µM) | 2 µg/mL (≈ 6.19 µM) | 2 µg/mL (≈ 6.19 µM) |  |  |
| Clc1ccc(COC(Cn2ccnc2)c2ccc(Cl)cc2Cl)c(Cl)c1 (configuration not stated) [MICONAZOLE] |  |  | 2 µg/mL (≈ 4.81 µM) |  | 2 µg/mL (≈ 4.81 µM) | 16 µg/mL (≈ 38.4 µM) |  |  |  |  |  |  |
| Cc1onc(-c2ccccc2)c1C(=O)N[C@@H]1C(=O)N2[C@@H]1SC(C)(C)[C@@H]2C(=O)O [OXACILLIN] |  |  |  |  |  |  | 2 µg/mL (≈ 4.98 µM) | 32 µg/mL (≈ 79.7 µM) | 128 µg/mL (≈ 319 µM) | 128 µg/mL (≈ 319 µM) |  |  |
| NYSTATIN |  |  |  |  |  |  |  |  |  |  |  | 8 µg/mL |
